Assay: Acute toxicity in ICR mouse assessed as survival at 327.8 mg/kg, oral gavage on day 14
Format: organism-based
Conditions: in vivo
Summary of the method: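 ICR mice of both sexes, 7 weeks old, held under SPF conditions. Each got one gavage dose (800, 640, 512, 409.6 or 327.8 mg/kg) or vehicle, n = 8 per group. Deaths were recorded at 1 h, 4 h, 3 d and 4–14 d. Behaviour, water and food intake, body weight and activity were followed to day 14. LD50 given with 95% confidence limits.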

`CC1(C)CC[C@]23CC[C@@]4(C)[C@]5(C)CC[C@H]6C(C)(C)C(=O)C(C#N)=C[C@]6(C)C5=CC(=O)[C@@]4([C@@H]2C1)N(C1CCCCC1)C3=O` gave a survival at 14 day of 100%.
